Type in all cases: functional, cell-based
In one experiment the test system is MCF7. The experiment in a line: Cytotoxicity against human MCF7 cells after 3 days by MTT assay. As to conditions: MCF7, 72 h. The procedure, abridged: (§1)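 Cells kept in RPMI-1640 with 10% calf serum. Exponentially growing cells seeded at 4 × 10⁴ cells/mL, then medium replaced with fresh medium holding test compound (controls got solvent only). After incubation, MTT added for a further 4 h at 37 °C and formazan dissolved in DMSO. Read by OD. %inhibition = (OD control − OD test)/OD control × 100. Compounds giving ≥70% inhibition in a one-dose prescreen were serially diluted (0.06–0.002 range) for IC50.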
A general note: Tetrazolium dyes change colour on reduction, which living cells bring about.

A further experiment deals with HepG2. The experiment in a line: Cytotoxicity against human HepG2 cells after 3 days by MTT assay. As to conditions: HepG2, 72 h. The procedure, abridged:
as §1

The subject of another experiment is HeLa. The experiment is described as follows: Cytotoxicity against human HeLa cells after 3 days by MTT assay. As to conditions: 72 h. The procedure, abridged: as §1

Results on 21 compounds are retold here after ChEMBL document CHEMBL2034831, “Quinazoline-tyrphostin as a new class of antitumor agents, molecular properties prediction, synthesis and biological testing” (Eur J Med Chem, 2012).

For `Cc1ccc2nc(C)n(NC(=O)CC#N)c(=O)c2c1`, the IC50 (as a rule, the concentration at which inhibition is half-maximal) turned out to be 40 µM in the experiment with MCF7, 55 µM in the experiment on HepG2 and 30 µM in the experiment with HeLa.

Regarding `Cc1ccc2nc(C)n(NC(=O)/C(C#N)=C/c3ccccc3)c(=O)c2c1`, the IC50 was found to be 9 µM in the experiment with MCF7, 14 µM in the experiment with HepG2 and 13 µM with HeLa.

As for `Cc1ccc(/C=C(\C#N)C(=O)Nn2c(C)nc3ccc(C)cc3c2=O)cc1`, the IC50 in the experiment with MCF7 was determined as 10 µM; with HepG2, 12 µM; in the experiment on HeLa, 9 µM.

In the case of `Cc1ccc2nc(C)n(NC(=O)/C(C#N)=C/c3ccc(Cl)cc3)c(=O)c2c1`, the IC50 with MCF7 stood at 12 µM; in the experiment on HepG2 it was 9 µM; with HeLa, 12 µM.

With `Cc1ccc2nc(C)n(NC(=O)/C(C#N)=C/c3ccc([N+](=O)[O-])cc3)c(=O)c2c1`, the IC50 in the experiment on MCF7 came to 12 µM; with HepG2, 10 µM; in the experiment on HeLa, 15 µM.

With `Cc1ccc2nc(C)n(NC(=O)/C(C#N)=C/c3cccc(O)c3)c(=O)c2c1`, the IC50 in the experiment on MCF7 came to 15 µM; with HepG2, 14 µM; with HeLa it was 14 µM.

On to `Cc1ccc2nc(C)n(NC(=O)/C(C#N)=C/c3ccc(O)cc3)c(=O)c2c1`, for which the IC50 in the experiment with MCF7 came out at 14 µM; in the experiment with HepG2 it was 13 µM; in the experiment with HeLa, 13 µM.

As to `Cc1ccc2nc(C)n(NC(=O)/C(C#N)=C/c3ccc(O)c(O)c3)c(=O)c2c1`, the IC50 with MCF7, in the experiment on HepG2 and in the experiment on HeLa was 8 µM in each case.

On to `Cc1ccc2nc(C)n(NC(=O)c3cc4ccccc4oc3=N)c(=O)c2c1`, for which the values for the IC50 in the experiment with MCF7, in the experiment on HepG2 and in the experiment with HeLa were 17 µM, 23 µM and 38 µM, respectively.

Turning to `Cc1ccc2nc(C)n(-n3c(N)cc(N)c(C#N)c3=O)c(=O)c2c1`, the IC50 came out at 10 µM in the experiment with MCF7, 17 µM in the experiment with HepG2 and 15 µM in the experiment with HeLa.

For the compound `Cc1ccc2nc(C)n(-n3c(O)cc(N)c(C#N)c3=O)c(=O)c2c1`, the IC50 was determined as 26 µM with MCF7, 41 µM in the experiment with HepG2 and 45 µM with HeLa.

Consider `Cc1ccc2nc(C)n(-n3c(N)c(C#N)c(-c4ccccc4)c(C#N)c3=O)c(=O)c2c1`, for which the IC50 with MCF7 is 8 µM; in the experiment with HepG2 it was 10 µM; in the experiment on HeLa, 5 µM.

As for `CCOC(=O)c1c(-c2ccccc2)c(C#N)c(=O)n(-n2c(C)nc3ccc(C)cc3c2=O)c1N`, the results for the IC50 in the experiment with MCF7, with HepG2 and in the experiment on HeLa were 17 µM, 52 µM and 21 µM, respectively.

Consider `Cc1ccc2nc(C)n(NC(=O)c3sc(N)c(C#N)c3N)c(=O)c2c1`, for which the IC50 turned out to be 10 µM with MCF7, 15 µM in the experiment on HepG2 and 15 µM in the experiment on HeLa.

As for `CCOC(=O)c1c(N)sc(C(=O)Nn2c(C)nc3ccc(C)cc3c2=O)c1N`, the values for the half-inhibitory concentration (IC50) in the experiment with MCF7, in the experiment on HepG2 and in the experiment with HeLa were 16 µM, 22 µM and 23 µM, respectively.

On to `Cc1ccc2nc(C)n(NC(=O)c3sc4c(c3N)CCCC4)c(=O)c2c1`, for which the IC50 with MCF7 stood at 18 µM; in the experiment on HepG2, 22 µM; in the experiment on HeLa, 31 µM.

For `Cc1ccc2nc(C)n(NC(=O)c3sc(=S)n(-c4ccccc4)c3N)c(=O)c2c1`, the IC50 with MCF7 was 13 µM; with HepG2 it was 27 µM; with HeLa, 35 µM.

`Cc1ccc2nc(C)n(NC(=O)c3sc(=S)n(Cc4ccccc4)c3N)c(=O)c2c1`: the half-maximal inhibitory concentration (IC50) worked out at 10 µM with MCF7, 32 µM in the experiment on HepG2 and 26 µM in the experiment with HeLa.

Regarding `Cc1ccc2nc(C)n(NC(=O)/C(C#N)=N/Nc3ccccc3)c(=O)c2c1`, the values for the IC50 in the experiment on MCF7, in the experiment with HepG2 and in the experiment on HeLa were 19 µM, 12 µM and 79 µM, respectively.

For `Cc1ccc2nc(C)n(NC(=O)/C(C#N)=N/Nc3ccc(S(N)(=O)=O)cc3)c(=O)c2c1`, the IC50 with MCF7 is 9 µM; in the experiment on HepG2, 9 µM; with HeLa it was 12 µM.

`COc1cccc2c1C(=O)c1c(O)c3c(c(O)c1C2=O)C[C@@](O)(C(=O)CO)C[C@@H]3O[C@H]1C[C@H](N)[C@H](O)[C@H](C)O1` [DOXORUBICIN]: the IC50 with HepG2 stood at 9 µM; with HeLa, 8 µM.
